# Measured values from ChEMBL document CHEMBL1158774, “Collagenase inhibitory quinic acid esters from Ipomoea pes-caprae” (J Nat Prod, 2005).
# pIC50: −log10 of the molar value.
# Test: Inhibition of collagenase type 5
# How it was run: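 Collagenase type V ([…]) with a 20 µg/mL enzyme solution is preincubated with samples in 4% MeOH at 37 °C for 10 min. Fluorogenic substrate MOCAc-Pro-Leu-Gly-Leu-A2pr(Dnp)-Ala-Arg-NH2 (5 µM solution) is then added. Fluorescence (ex 320, em 405 nm) is read during 1 h at 37 °C. Phosphoramidon is the positive control.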
row,pIC50,SMILES
1,4.79,"COC(=O)[C@@]1(O)C[C@@H](O)[C@H](OC(=O)/C=C/c2ccc(O)c(O)c2)[C@H](OC(=O)/C=C/c2ccc(O)c(O)c2)C1 [3,4-O-TRANS-CAFFEOYLQUINIC ACID METHYL ESTER]"
2,4.43,O=C(/C=C/c1ccc(O)c(O)c1)O[C@@H]1[C@H](O)C[C@@](O)(C(=O)O)C[C@H]1OC(=O)/C=C/c1ccc(O)c(O)c1
3,5.24,COC(=O)[C@]1(O)C[C@@H](OC(=O)/C=C/c2ccc(O)c(O)c2)[C@@H](O)[C@H](OC(=O)/C=C/c2ccc(O)c(O)c2)C1
4,4.63,O=C(/C=C/c1ccc(O)c(O)c1)O[C@@H]1C[C@](O)(C(=O)O)C[C@@H](OC(=O)/C=C/c2ccc(O)c(O)c2)[C@H]1O
5,4.58,COC(=O)[C@]1(O)C[C@@H](O)[C@@H](OC(=O)/C=C/c2ccc(O)c(O)c2)[C@H](OC(=O)/C=C/c2ccc(O)c(O)c2)C1

# Continued, molecule first:
row,SMILES,pIC50
1,CC(C)C[C@H](NP(=O)(O)O[C@@H]1O[C@@H](C)[C@H](O)[C@@H](O)[C@H]1O)C(=O)N[C@@H](Cc1c[nH]c2ccccc12)C(=O)O [PHOSPHORAMIDON],6.22
2,O=C(O)[C@]1(O)C[C@@H](O)[C@@H](O)[C@H](O)C1 [QUINIC ACID],< 3.30
3,O=C(/C=C/c1ccc(O)c(O)c1)O[C@@H]1C[C@](O)(C(=O)O)C[C@@H](OC(=O)/C=C/c2ccc(O)c(O)c2)[C@H]1OC(=O)/C=C/c1ccc(O)cc1,4.72
4,O=C(/C=C/c1ccc(O)c(O)c1)O[C@@H]1[C@H](OC(=O)/C=C/c2ccc(O)cc2)C[C@@](OC(=O)/C=C/c2ccc(O)cc2)(C(=O)O)C[C@H]1OC(=O)/C=C/c1ccc(O)c(O)c1,4.85
5,O=C(O)/C=C/c1ccc(O)c(O)c1 [CAFFEIC ACID],4.08
